Assay results pooled from the literature.
Each line is one published result; the experiments were not run side by side.
FLT3 K663Q: Receptor-type tyrosine-protein kinase FLT3 (FLT3, Homo sapiens, UniProt P36888, K663Q)
FLT3: Receptor-type tyrosine-protein kinase FLT3 (FLT3, Homo sapiens, UniProt P36888)
FLT3 N841I: Receptor-type tyrosine-protein kinase FLT3 (FLT3, Homo sapiens, UniProt P36888, N841I)
FLT3 R834Q: Receptor-type tyrosine-protein kinase FLT3 (FLT3, Homo sapiens, UniProt P36888, R834Q)
FLT3 D835Y: Receptor-type tyrosine-protein kinase FLT3 (FLT3, Homo sapiens, UniProt P36888, D835Y)

| Structure (SMILES) | target | effect on | mode | method | concentration | endpoint | result |
| --- | --- | --- | --- | --- | --- | --- | --- |
| O=[N+]([O-])c1cccc2[nH]c(CNc3nc(N4CCOCC4)nc4c3ncn4-c3ccsc3)nc12 | FLT3 K663Q | binding |  | competition with immobilised ligand | 10 µM | binding vs control | 5.2% |
| CCN(CC)CCNC(=O)c1c(C)[nH]c(/C=C2\C(=O)Nc3ccc(F)cc32)c1C | FLT3 | enzyme activity | inhibitor |  | 0.1 µM | remaining activity | 1% |
| O=C1NC(c2ccccn2)Sc2ccccc21 (stereo not drawn) | Receptor-type tyrosine-protein kinase FLT3 (FLT3, Homo sapiens, UniProt P36888, D835V/ITD) | cell-free assay |  | competition with immobilised ligand | 1 µM | remaining binding | 83% |
| Cc1cc(NC(=O)c2cccc3cc(-c4cccc5[nH]nc(N)c45)ccc23)ccc1F | FLT3 | enzyme activity | inhibitor |  | 0.1 µM | activity vs control | 109% |
| O=c1nc(-c2ccccn2)sc2ccccc12 | FLT3 N841I | binding |  | competition with immobilised ligand | 1 µM | remaining binding | 74% |
| c1cnn2ncc(-c3ccnc(N4CCC45COC5)n3)c2c1 | FLT3 R834Q | binding |  |  | 1 µM | remaining binding | 82% |
| CCN(CC)CCNC(=O)c1c(C)[nH]c(/C=C2\C(=O)Nc3ccc(F)cc32)c1C | FLT3 | cell-free assay |  |  | 0.5 µM | remaining signal | 2.71% |
| Cc1cnc(NC2CCOCC2)nc1-n1cnc(C(=O)NC(CN)c2cc(F)cc(Cl)c2)c1 (stereo not drawn) | FLT3 | enzyme activity | inhibitor | radiometric | 1 µM | remaining activity | 94% |
| NS(=O)(=O)c1cc(NC(=O)Cc2ccccc2)ccc1Oc1cccc(Cl)c1 | FLT3 | cell-free assay |  | competition with immobilised ligand | 1 µM | remaining binding | 100% |
| O=C1Nc2ccc(Cl)cc2C1=Cc1cc(Cl)c(O)c(Cl)c1 | FLT3 | cell-free assay |  |  | 0.5 µM | remaining signal | 26.5% |
| COc1ccnn2ncc(-c3ccnc(N(C)C)n3)c12 | FLT3 | binding |  |  | 1 µM | remaining binding | 100% |
| Cc1cnc(Nc2ccc(C(=O)N3CCC(N4CCCC4)CC3)cc2)nc1-c1cc2ccccc2s1 | FLT3 R834Q | binding |  | competition with immobilised ligand | 1 µM | remaining binding | 6.2% |
| C[C@@H]1CCN(c2nccc(-c3cnn4ncccc34)n2)C1 | Receptor-type tyrosine-protein kinase FLT3 (FLT3, Homo sapiens, UniProt P36888, D835V) | binding |  |  | 1 µM | remaining binding | 51% |
| CC(C)CC(=O)N1CCc2nc(-c3ccc(Br)cc3)nc(N(C)Cc3ccccc3)c2C1 | FLT3 N841I | cell-free assay |  | competition with immobilised ligand | 0.1 µM | remaining binding | 100% |
| O=C(c1ccc(Nc2nccc(-c3cc4ccccc4s3)n2)cc1)N1CCC(N2CCCC2)CC1 | FLT3 K663Q | binding |  | competition with immobilised ligand | 1 µM | remaining binding | 37% |
| CN(C)c1ncc(F)c(-c2cnn3ncccc23)n1 | FLT3 D835Y | binding |  |  | 1 µM | remaining binding | 100% |
| CCCOc1ccc([C@H]2[C@H](C(=O)O)[C@@H](c3ccc4c(c3)OCO4)CN2CC(=O)Nc2c(CC)cccc2CC)cc1 | FLT3 N841I | cell-free assay |  | competition with immobilised ligand | 1 µM | remaining binding | 93% |
| CN(CCCC(F)(F)F)c1nccc(-c2cnn3ncccc23)n1 | Receptor-type tyrosine-protein kinase FLT3 (FLT3, Homo sapiens, UniProt P36888, D835H) | binding |  |  | 1 µM | remaining binding | 96% |
| O=C(Nc1cccnn1)N1CCC(=Cc2cccc(Oc3ccc(C(F)(F)F)cn3)c2)CC1 | FLT3 D835Y | cell-free assay |  | competition with immobilised ligand | 1 µM | remaining binding | 100% |
| N[C@H]1CCN(c2nccc(-c3cnn4ncccc34)n2)C1 | Receptor-type tyrosine-protein kinase FLT3, autoinhibited (FLT3, Homo sapiens, UniProt P36888) | binding |  |  | 1 µM | remaining binding | 99% |
| Nc1ncnc2occ(-c3ccc(NC(=O)Nc4cc(C(F)(F)F)ccc4F)cc3)c12 | FLT3 | cell-free assay | inhibitor |  | 20 µM | remaining signal | 1.8% |
